# Source: ChEMBL document CHEMBL1212764, “Antimicrobial resistance in Haemophilus influenzae respiratory tract isolates in Korea: results of a nationwide acute respiratory infections surveillance” (2010)
# Key:
# Type in all cases: functional
# Haemophilus influenzae [1] = test: Antimicrobial activity against Beta-lactamase-negative, ampicillin-resistant Haemophilus influenzae with penicillin-binding protein 3 by broth microdilution method
# Outline: (§1)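 Broth microdilution MIC in freshly prepared Haemophilus test medium per 2008 CLSI guidelines; H. influenzae ATCC 49247 and ATCC 49766 as control strains. Isolates from outpatient nasal aspirates (no prior antibiotics), cultured on blood agar with S. aureus streak and chocolate agar. PBP3 substitutions deduced from ftsI sequencing against the Rd strain; β-lactamase genes (TEM-1, ROB-1) detected by PCR.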
# Haemophilus influenzae [2] = test: Antimicrobial activity against Beta-lactamase-negative, ampicillin-resistant Haemophilus influenzae with Asp350Asn, Ser357Asp, Met377Ile, Ser385Thr, Arg517His substitutions in penicillin-binding protein 3 by broth microdilution method; outline: as §1
# Haemophilus influenzae [3] = test: Antimicrobial activity against Haemophilus influenzae isolate by broth microdilution method; outline: as §1
# Haemophilus influenzae [4] = test: Antimicrobial activity against Beta-lactamase-positive, ampicillin-cluvulanate-resistant Haemophilus influenzae with Asp350Asn, Met377Ile, Asn526Lys substitutions in penicillin-binding protein 3 by broth microdilution method; outline: as §1
# Haemophilus influenzae [5] = test: Antimicrobial activity against Beta-lactamase-positive, ampicillin-cluvulanate-resistant Haemophilus influenzae with Ala368Thr, Ala502Thr, Asn526Lys substitutions in penicillin-binding protein 3 by broth microdilution method; outline: as §1
# Haemophilus influenzae [6] = test: Antimicrobial activity against Beta-lactamase-positive, ampicillin-cluvulanate-resistant Haemophilus influenzae with Ile449Val, Asn526Lys substitutions in penicillin-binding protein 3 by broth microdilution method; outline: as §1
# Haemophilus influenzae [7] = test: Antimicrobial activity against Beta-lactamase-negative, ampicillin-resistant Haemophilus influenzae with Asp350Asn, Met377Ile, Ala502Val, Asn526Lys substitutions in penicillin-binding protein 3 by broth microdilution method; outline: as §1
# Haemophilus influenzae [8] = test: Antimicrobial activity against Beta-lactamase-negative, ampicillin-resistant Haemophilus influenzae with Asp350Asn, Met377Ile, Asn526Lys substitutions in penicillin-binding protein 3 by broth microdilution method; outline: as §1
# Haemophilus influenzae [9] = test: Antimicrobial activity against Beta-lactamase-negative, ampicillin-resistant Haemophilus influenzae with Gly490Glu, Asn526Lys substitutions in penicillin-binding protein 3 by broth microdilution method; outline: as §1
# Haemophilus influenzae [10] = test: Antimicrobial activity against Beta-lactamase-positive, ampicillin-cluvulanate-resistant Haemophilus influenzae with Asp350Asn, Ser357Asp, Met377Ile, Ser385Thr, Arg517His substitutions in penicillin-binding protein 3 by broth microdilution method; outline: as §1
# Haemophilus influenzae [11] = test: Antimicrobial activity against Beta-lactamase-negative, ampicillin-resistant Haemophilus influenzae with Asp350Asn, Ser357Asp, Met377Ile, Ser385Thr, Ala502Thr, Asn526Lys substitutions in penicillin-binding protein 3 by broth microdilution method; outline: as §1
# Haemophilus influenzae [12] = test: Antimicrobial activity against Beta-lactamase-negative, ampicillin-resistant Haemophilus influenzae by broth microdilution method; outline: as §1
# Haemophilus influenzae [13] = test: Antimicrobial activity against Beta-lactamase-negative, ampicillin-resistant Haemophilus influenzae with Ala502Val, Asn526Lys substitutions in penicillin-binding protein 3 by broth microdilution method; outline: as §1
# Haemophilus influenzae [14] = test: Antimicrobial activity against Beta-lactamase-positive, ampicillin-resistant Haemophilus influenzae by broth microdilution method; outline: as §1
# Haemophilus influenzae [15] = test: Antimicrobial activity against Beta-lactamase-positive, ampicillin-cluvulanate-resistant Haemophilus influenzae with Ala502Val, Asn526Lys substitutions in penicillin-binding protein 3 by broth microdilution method; outline: as §1
# Haemophilus influenzae [16] = test: Antimicrobial activity against Beta-lactamase-positive, ampicillin-cluvulanate-resistant Haemophilus influenzae with Asp350Asn, Ser357Asp, Ala437Ser, Ala502Thr, Asn526Lys substitutions in penicillin-binding protein 3 by broth microdilution method; outline: as §1
# Haemophilus influenzae [17] = test: Antimicrobial activity against beta-lactamase-negative, ampicillin-sensitive Haemophilus influenzae by broth microdilution method; outline: as §1
# Haemophilus influenzae [18] = test: Antimicrobial activity against Beta-lactamase-negative, ampicillin-resistant Haemophilus influenzae with Ile449Val, Asn526Lys substitutions in penicillin-binding protein 3 by broth microdilution method; outline: as §1
# Haemophilus influenzae [19] = test: Antimicrobial activity against Beta-lactamase-negative, ampicillin-resistant Haemophilus influenzae with Asp350Asn, Ser357Asp, Met377Ile, Ser385Thr, Leu389Phe, substitutions in penicillin-binding protein 3 by broth microdilution method; outline: as §1
# Haemophilus influenzae [20] = test: Antimicrobial activity against Beta-lactamase-positive, ampicillin-cluvulanate-resistant Haemophilus influenzae by broth microdilution method; outline: as §1
# Haemophilus influenzae [21] = test: Antimicrobial activity against Beta-lactamase-positive, ampicillin-cluvulanate-resistant Haemophilus influenzae with Asp350Asn, Ala502Thr, Asn526Lys substitutions in penicillin-binding protein 3 by broth microdilution method; outline: as §1
# Haemophilus influenzae [22] = test: Antimicrobial activity against Beta-lactamase-negative, ampicillin-resistant Haemophilus influenzae with Asp350Asn, Met377Ile, Gly490Glu, Ala502Val, Asn526Lys substitutions in penicillin-binding protein 3 by broth microdilution method; outline: as §1
# Haemophilus influenzae [23] = test: Antimicrobial activity against Beta-lactamase-negative, ampicillin-resistant Haemophilus influenzae with Asp350Asn, Met377Ile, Gly490Glu, Asn526Lys substitutions in penicillin-binding protein 3 by broth microdilution method; outline: as §1
# Haemophilus influenzae [24] = test: Antimicrobial activity against Beta-lactamase-negative, ampicillin-resistant Haemophilus influenzae with Asp350Asn, Ser357Asp, Ser385Thr, Leu389Phe, Ala502Thr, Asn526Lys substitutions in penicillin-binding protein 3 by broth microdilution method; outline: as §1
# Haemophilus influenzae [25] = test: Antimicrobial activity against Beta-lactamase-positive, ampicillin-cluvulanate-resistant Haemophilus influenzae with Asp350Asn, Met377Ile, Ala502Val, Asn526Lys substitutions in penicillin-binding protein 3 by broth microdilution method; outline: as §1
# Haemophilus influenzae [26] = test: Antimicrobial activity against Beta-lactamase-negative, ampicillin-resistant Haemophilus influenzae with Ile449Val, Ala502Thr, Asn526Lys substitutions in penicillin-binding protein 3 by broth microdilution method; outline: as §1
# Haemophilus influenzae [27] = test: Antimicrobial activity against Beta-lactamase-positive, ampicillin-cluvulanate-resistant Haemophilus influenzae with Asp350Asn, Met377Ile, Ser385Thr, Asn526Lys substitutions in penicillin-binding protein 3 by broth microdilution method; outline: as §1
# Haemophilus influenzae [28] = test: Antimicrobial activity against Beta-lactamase-positive, ampicillin-cluvulanate-resistant Haemophilus influenzae with Asp350Asn, Met377Ile, Gly490Glu, Ala502Val, Asn526Lys substitutions in penicillin-binding protein 3 by broth microdilution method; outline: as §1
# Haemophilus influenzae [29] = test: Antimicrobial activity against Beta-lactamase-negative, ampicillin-resistant Haemophilus influenzae with Ser311Pro, Ala502Thr, Asn526Lys substitutions in penicillin-binding protein 3 by broth microdilution method; outline: as §1
# Haemophilus influenzae [30] = test: Antimicrobial activity against Beta-lactamase-positive, ampicillin-cluvulanate-resistant Haemophilus influenzae with Asp350Asn, Ala437Ser substitutions in penicillin-binding protein 3 by broth microdilution method; outline: as §1
# [31] = Haemophilus influenzae, read-out: MIC
SMILES,MIC (Haemophilus influenzae [1]),MIC (Haemophilus influenzae [2]),MIC50 (Haemophilus influenzae [3]),MIC90 (Haemophilus influenzae [3]),MIC (Haemophilus influenzae [4]),MIC (Haemophilus influenzae [5]),MIC (Haemophilus influenzae [6]),MIC (Haemophilus influenzae [7]),MIC (Haemophilus influenzae [8]),MIC (Haemophilus influenzae [9]),MIC (Haemophilus influenzae [10]),MIC (Haemophilus influenzae [11]),MIC50 (Haemophilus influenzae [12]),MIC90 (Haemophilus influenzae [12]),MIC50 (Haemophilus influenzae [14]),MIC90 (Haemophilus influenzae [14]),MIC50 (Haemophilus influenzae [17]),MIC90 (Haemophilus influenzae [17]),MIC50 (Haemophilus influenzae [20]),MIC90 (Haemophilus influenzae [20]),further results
CO/N=C(\C(=O)N[C@@H]1C(=O)N2C(C(=O)O)=C(COC(N)=O)CS[C@H]12)c1ccco1 [CEFUROXIME],2 µg/mL,13.3 µg/mL,2 µg/mL,8 µg/mL,2 µg/mL,6.5 µg/mL,4 µg/mL,6 µg/mL,9.3 µg/mL,9.3 µg/mL,32 µg/mL,11.4 µg/mL,8 µg/mL,16 µg/mL,2 µg/mL,8 µg/mL,2 µg/mL,8 µg/mL,8 µg/mL,32 µg/mL,MIC (Haemophilus influenzae [13]): 6 µg/mL; MIC (Haemophilus influenzae [15]): 11.4 µg/mL; MIC (Haemophilus influenzae [16]): 6.5 µg/mL; MIC (Haemophilus influenzae [18]; [31]): 8 µg/mL; MIC (Haemophilus influenzae [19]): 13.3 µg/mL; MIC (Haemophilus influenzae [21]): 6.5 µg/mL; MIC (Haemophilus influenzae [22]): 6 µg/mL; MIC (Haemophilus influenzae [23]): 9.3 µg/mL; MIC (Haemophilus influenzae [24]): 11.4 µg/mL; MIC (Haemophilus influenzae [25]): 11.4 µg/mL; MIC (Haemophilus influenzae [26]): 11.4 µg/mL; MIC (Haemophilus influenzae [27]): 2 µg/mL; MIC (Haemophilus influenzae [28]): 11.4 µg/mL; MIC (Haemophilus influenzae [29]): 11.4 µg/mL; MIC (Haemophilus influenzae [30]): 4 µg/mL
C[C@H]1COc2c(N3CCN(C)CC3)c(F)cc3c(=O)c(C(=O)O)cn1c23.C[C@H]1COc2c(N3CCN(C)CC3)c(F)cc3c(=O)c(C(=O)O)cn1c23.O [LEVOFLOXACIN],,,0.016 µg/mL,0.031 µg/mL,,,,,,,,,0.016 µg/mL,0.016 µg/mL,0.016 µg/mL,0.031 µg/mL,0.016 µg/mL,0.031 µg/mL,0.016 µg/mL,0.031 µg/mL,
N[C@@H](C(=O)N[C@@H]1C(=O)N2C(C(=O)O)=C(Cl)CS[C@H]12)c1ccccc1 [CEFACLOR ANHYDROUS],,,8 µg/mL,32 µg/mL,,,,,,,,,8 µg/mL,32 µg/mL,8 µg/mL,32 µg/mL,8 µg/mL,16 µg/mL,8 µg/mL,64 µg/mL,
CC1(C)S[C@@H]2[C@H](NC(=O)[C@H](N)c3ccccc3)C(=O)N2[C@H]1C(=O)O [AMPICILLIN],2 µg/mL,2 µg/mL,16 µg/mL,256 µg/mL,288 µg/mL,208 µg/mL,512 µg/mL,2.2 µg/mL,4 µg/mL,4 µg/mL,192 µg/mL,2.8 µg/mL,2 µg/mL,8 µg/mL,128 µg/mL,256 µg/mL,1 µg/mL,1 µg/mL,256 µg/mL,> 512 µg/mL,MIC (Haemophilus influenzae [13]): 2.2 µg/mL; MIC (Haemophilus influenzae [15]): 230 µg/mL; MIC (Haemophilus influenzae [16]): 208 µg/mL; MIC (Haemophilus influenzae [18]): 2.7 µg/mL; MIC (Haemophilus influenzae [18]; [31]): 2.7 µg/mL; MIC (Haemophilus influenzae [19]): 5.3 µg/mL; MIC (Haemophilus influenzae [21]): 208 µg/mL; MIC (Haemophilus influenzae [22]): 2.2 µg/mL; MIC (Haemophilus influenzae [23]): 4 µg/mL; MIC (Haemophilus influenzae [24]): 2.8 µg/mL; MIC (Haemophilus influenzae [25]): 230 µg/mL; MIC (Haemophilus influenzae [26]): 2.8 µg/mL; MIC (Haemophilus influenzae [27]): 288 µg/mL; MIC (Haemophilus influenzae [28]): 230 µg/mL; MIC (Haemophilus influenzae [29]): 2.8 µg/mL; MIC (Haemophilus influenzae [30]): 512 µg/mL
